The source made the active and inactive calls. The calls are words filed in the database; no cut-off is given here.
Assays:
PBMC [1] = assay: Activation of human PBMC assessed as down-regulation of HLA-DR expression at 2 uM after 4 days by flow cytometry; assay type: functional, cell-based
How it was run: (§1)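 Fresh blood from healthy adult donors; PBMC isolated on Ficoll-Paque gradient (800 g, 30 min, room temperature), washed twice and cultured at 1.5 million cells/mL in RPMI 1640 with penicillin/streptomycin, 1 mM pyruvate and 10% heat-inactivated FCS. Sterile-filtered dendrimer was added at the final concentration. Monocytes were gated by morphology. The readout was HLA-DR (FITC) or CD14 (PE-Pc5) staining, given as the mfi ratio versus isotype control. Three donors were tested.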

PBMC [2] = assay: Activation of human PBMC assessed as down-regulation of CD14 expression at 2 uM after 4 days by flow cytometry; assay type: functional, cell-based; how it was run: as §1
PBMC [3] = assay: Activation of human PBMC assessed as down-regulation of HLA-DR expression at 20 uM after 4 days by flow cytometry; assay type: functional, cell-based; how it was run: as §1
PBMC [4] = assay: Activation of human PBMC assessed as occurrence of bigger and granular monocytes by flow cytometry; assay type: functional, cell-based
How it was run: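 Donor PBMC were prepared on Ficoll-Paque and cultured in complete RPMI 1640 (10% heat-inactivated FCS, 1.5 million cells/mL) with sterile-filtered dendrimer at the final concentration. By flow cytometry (LSR-II), monocytes were selected on scatter morphology, and the read-out was an increase in cell size and granularity.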

PBMC [5] = assay: Activation of human PBMC assessed as down-regulation of HLA-DR expression by flow cytometry; assay type: functional, cell-based; how it was run: as §1
[6] = Solubility in water; assay type: physicochemical; conditions: buffer
PBMC [7] = assay: Activation of human PBMC assessed as down-regulation of CD14 expression by flow cytometry; assay type: functional, cell-based; how it was run: as §1
PBMC [8] = assay: Activation of human PBMC assessed as down-regulation of HLA-DR expression after 4 days by flow cytometry; assay type: functional, cell-based; how it was run: as §1
PBMC [9] = assay: Activation of human PBMC assessed as down-regulation of CD14 expression at 20 uM after 4 days by flow cytometry; assay type: functional, cell-based; how it was run: as §1
PBMC [10] = assay: Activation of human PBMC assessed as down-regulation of CD14 expression after 4 days by flow cytometry; assay type: functional, cell-based; how it was run: as §1
PBMC [11] = assay: Cytotoxicity against long-lasting cultures of human PBMC; assay type: cell-based

| Structure (SMILES) | Activity (PBMC [1]) | Activity (PBMC [2]) | Activity (PBMC [3]) | Activity (PBMC [4]) | Activity (PBMC [5]) | solubility [6] | Activity (PBMC [7]) | Activity (PBMC [8]) | Activity (PBMC [9]) | Activity (PBMC [10]) | Activity (PBMC [11]) |
| --- | --- | --- | --- | --- | --- | --- | --- | --- | --- | --- | --- |
| C=CCN(CP(=O)([O-])O)C(c1ccc(OP(=S)(Oc2ccc(C(N(CC=C)CP(=O)([O-])O)P(=O)([O-])O)cc2)N(C)/N=C/c2ccc(OP3(Oc4ccc(/C=N/N(C)P(=S)(Oc5ccc(C(N(CC=C)CP(=O)([O-])O)P(=O)([O-])O)cc5)Oc5ccc(C(N(CC=C)CP(=O)([O-])O)P(=O)([O-])O)cc5)cc4)=NP(Oc4ccc(/C=N/N(C)P(=S)(Oc5ccc(C(N(CC=C)CP(=O)([O-])O)P(=O)([O-])O)cc5)Oc5ccc(C(N(CC=C)CP(=O)([O-])O)P(=O)([O-])O)cc5)cc4)(Oc4ccc(/C=N/N(C)P(=S)(Oc5ccc(C(N(CC=C)CP(=O)([O-])O)P(=O)([O-])O)cc5)Oc5ccc(C(N(CC=C)CP(=O)([O-])O)P(=O)([O-])O)cc5)cc4)=NP(Oc4ccc(/C=N/N(C)P(=S)(Oc5ccc(C(N(CC=C)CP(=O)([O-])O)P(=O)([O-])O)cc5)Oc5ccc(C(N(CC=C)CP(=O)([O-])O)P(=O)([O-])O)cc5)cc4)(Oc4ccc(/C=N/N(C)P(=S)(Oc5ccc(C(N(CC=C)CP(=O)([O-])O)P(=O)([O-])O)cc5)Oc5ccc(C(N(CC=C)CP(=O)([O-])O)P(=O)([O-])O)cc5)cc4)=N3)cc2)cc1)P(=O)([O-])O.[Na+].[Na+].[Na+].[Na+].[Na+].[Na+].[Na+].[Na+].[Na+].[Na+].[Na+].[Na+].[Na+].[Na+].[Na+].[Na+].[Na+].[Na+].[Na+].[Na+].[Na+].[Na+].[Na+].[Na+] (stereo not drawn) | Active | Active | Active | Active | Active | Soluble | Active | Dose-dependent effect | Active | Dose-dependent effect |  |
| CN(CP(=O)(O)O)C(c1ccc(OP(=S)(Oc2ccc(C(N(C)CP(=O)(O)O)P(=O)(O)O)cc2)N(C)/N=C/c2ccc(OP3(Oc4ccc(/C=N/N(C)P(=S)(Oc5ccc(C(N(C)CP(=O)(O)O)P(=O)(O)O)cc5)Oc5ccc(C(N(C)CP(=O)(O)O)P(=O)(O)O)cc5)cc4)=NP(Oc4ccc(/C=N/N(C)P(=S)(Oc5ccc(C(N(C)CP(=O)(O)O)P(=O)(O)O)cc5)Oc5ccc(C(N(C)CP(=O)(O)O)P(=O)(O)O)cc5)cc4)(Oc4ccc(/C=N/N(C)P(=S)(Oc5ccc(C(N(C)CP(=O)(O)O)P(=O)(O)O)cc5)Oc5ccc(C(N(C)CP(=O)(O)O)P(=O)(O)O)cc5)cc4)=NP(Oc4ccc(/C=N/N(C)P(=S)(Oc5ccc(C(N(C)CP(=O)(O)O)P(=O)(O)O)cc5)Oc5ccc(C(N(C)CP(=O)(O)O)P(=O)(O)O)cc5)cc4)(Oc4ccc(/C=N/N(C)P(=S)(Oc5ccc(C(N(C)CP(=O)(O)O)P(=O)(O)O)cc5)Oc5ccc(C(N(C)CP(=O)(O)O)P(=O)(O)O)cc5)cc4)=N3)cc2)cc1)P(=O)(O)O (stereo not drawn) | Active | Active | Active |  |  |  |  |  | Active |  |  |
| CCCCN(CP(=O)([O-])O)C(c1ccc(OP(=S)(Oc2ccc(C(N(CCCC)CP(=O)([O-])O)P(=O)([O-])O)cc2)N(C)/N=C/c2ccc(OP3(Oc4ccc(/C=N/N(C)P(=S)(Oc5ccc(C(N(CCCC)CP(=O)([O-])O)P(=O)([O-])O)cc5)Oc5ccc(C(N(CCCC)CP(=O)([O-])O)P(=O)([O-])O)cc5)cc4)=NP(Oc4ccc(/C=N/N(C)P(=S)(Oc5ccc(C(N(CCCC)CP(=O)([O-])O)P(=O)([O-])O)cc5)Oc5ccc(C(N(CCCC)CP(=O)([O-])O)P(=O)([O-])O)cc5)cc4)(Oc4ccc(/C=N/N(C)P(=S)(Oc5ccc(C(N(CCCC)CP(=O)([O-])O)P(=O)([O-])O)cc5)Oc5ccc(C(N(CCCC)CP(=O)([O-])O)P(=O)([O-])O)cc5)cc4)=NP(Oc4ccc(/C=N/N(C)P(=S)(Oc5ccc(C(N(CCCC)CP(=O)([O-])O)P(=O)([O-])O)cc5)Oc5ccc(C(N(CCCC)CP(=O)([O-])O)P(=O)([O-])O)cc5)cc4)(Oc4ccc(/C=N/N(C)P(=S)(Oc5ccc(C(N(CCCC)CP(=O)([O-])O)P(=O)([O-])O)cc5)Oc5ccc(C(N(CCCC)CP(=O)([O-])O)P(=O)([O-])O)cc5)cc4)=N3)cc2)cc1)P(=O)([O-])O.[Na+].[Na+].[Na+].[Na+].[Na+].[Na+].[Na+].[Na+].[Na+].[Na+].[Na+].[Na+].[Na+].[Na+].[Na+].[Na+].[Na+].[Na+].[Na+].[Na+].[Na+].[Na+].[Na+].[Na+] (stereo not drawn) | Active | Active | Active | Active | Active | Soluble | Active |  | Active |  | Toxic |

From ChEMBL document CHEMBL1151854, “Dendrimers ended by non-symmetrical azadiphosphonate groups: synthesis and immunological properties” (Bioorg Med Chem Lett, 2009)
